A short description of data set [1]: Cytotoxicity against African green monkey Vero cells assessed as cell viability at 1.5 mM incubated for 24 hrs by XTT assay. Type of data set: toxicity, cell-based. Particulars: chlorocebus sabaeus, read-out: Activity. A digest of the protocol:
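Vero cells in EMEM with 10% FBS and penicillin/streptomycin were seeded at 500–1000 cells/well. They were dosed from DMSO stocks (final DMSO 0.5%) over 20 μM to 1.5 mM and incubated 24 h at 37 °C, 10% CO2. XTT was added 2 h before read-out at 450 nm, with 660 nm background. Viability was blank-subtracted and normalized to DMSO-only wells as 100%. Values are the mean of two technical replicates.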
On the technique in general: Tetrazolium dyes change colour on reduction, which living cells bring about.

Data set [2] can be described thus: Binding affinity to Mycobacterium tuberculosis PanD assessed as dissociation constant by isothermal titration calorimetry. The procedure, abridged: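 ITC at 20 °C, 100 μM Mtb PanD titrated with 2 mM ligand, after desalting into 50 mM Tris pH 7.5. Buffer-versus-compound heats subtracted. KD obtained by least-squares fit of the binding isotherm to a single-site model.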
A general note: In ITC the heat of successive injections is recorded.

Data set [3] concerns Mycobacterium tuberculosis. The data set can be described thus: Binding affinity to Mycobacterium tuberculosis PanD assessed as change in entropy by isothermal titration calorimetry. A digest of the protocol:
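Mtb PanD (100 μM) in 50 mM Tris pH 7.5 titrated with 2 mM ligand by ITC at 20 °C. Buffer-versus-compound control heats subtracted. Isotherm fitted by least squares to a single-site binding model, which yields the thermodynamic parameters.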

As usually defined, the Kd is a measure of binding affinity in units of concentration.

Where only a bound is given, the exact number is not on record here.

For `O=C(O)c1nccnc1NCc1ccccc1`, the viability at 24 h, 1500 µM in data set [1] came out at 50%.

For the molecule `Nc1cnc(C(=O)O)cn1`, in data set [1], the viability at 24 h, 1500 µM was determined as 50%. In data set [2], the dissociation constant (Kd) was 37 µM. The TdeltaS in data set [3] was 0.6 kcal/mol.

For the molecule `Nc1nccnc1C(=O)O`, the viability at 24 h, 1500 µM in data set [1] stood at 50%. For the same molecule, the Kd in data set [2] turned out to be 40 µM. Further, the TdeltaS in data set [3] is -0.7 kcal/mol.

Turning to `O=C(O)c1cnccn1` [PYRAZINOIC ACID], in data set [3], the TdeltaS was 3 kcal/mol.

In the case of `O=C(O)c1nccnc1Nc1ccccc1`, the Kd in data set [2] was determined as 47 µM. In addition, the TdeltaS in data set [3] was -2.5 kcal/mol.

On to `CC(C)Nc1nccnc1C(=O)O`, for which the viability at 24 h, 1500 µM in data set [1] amounted to 50%. Moreover, in data set [2], the Kd is > 100 µM.

Take `CCCNc1nccnc1C(=O)O`: the viability at 24 h, 1500 µM in data set [1] stood at 50%. The Kd in data set [2] came out at 7 µM. For the same molecule, the TdeltaS in data set [3] was -5.7 kcal/mol.
